Here are results for three substances from PMC3147223 (Journal of biomedical materials research. Part A, 2009).

Where no end group is shown, it is not given here.

One assay deals with Human pulmonary ECs. The assay can be described thus: Competitive platelet-EC static adhesion assay: EC adhesion. It counts as cell-based. The conditions noted are these: washed suspension of 190 EC/μl and 50,000 platelet/μl, 30 min, 37°C, n=3, FN=1. In outline: (§1)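 Passage-7 ECs were detached (Cellstripper, 30 min) and mixed in 1% BSA with washed platelets (citrated donor blood; PRP pelleted, EDTA-PBS wash), plus 2 mM CaCl2 and 1 mM MgCl2 final. Surfaces (FSP adsorbed 24 h on fluorosilane monolayers, or FN-coated glass) were pre-blocked with 2% BSA for 30 min. Samples were PFA-fixed and stained with FITC anti-CD41a, phalloidin and DAPI. 14–33 epifluorescent fields/surface were analysed; two-sample t-test.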

Another assay deals with platelets. The assay can be described thus: Competitive platelet-EC static adhesion assay: platelet adhesion. It counts as cell-based, human. The note with it: washed suspension of 190 EC/μl and 50,000 platelet/μl, 30 min, 37°C, n=3, FN=1. In short, it runs like this:
as §1

Turning to GSSS-*CRRETAWAC* (disulfide) [cRRE FSP], in the assay with Human pulmonary ECs, the “EC adhesion (EC population) normalized to FN” value is recorded as 0.93.
Consider GSSSRGD [RGD FSP], for which the “EC adhesion (EC population) normalized to FN” value with Human pulmonary ECs stood at 0.99. Besides, the “Platelet surface coverage normalized to FN, platelet-EC suspension” value in the assay with platelets was determined as 1.99.
With “cyclic(RGDfE)-SSSK (head to tail) [cRGD FSP]”, the “EC adhesion (EC population) normalized to FN” value in the assay with Human pulmonary ECs was 1.05. Further, in the assay with platelets, the “Platelet surface coverage normalized to FN, platelet-EC suspension” value is on record as 2.66.
